How the values were obtained:
[1] = melting temperature; fluorescence melt of hairpins on a sequencing array, two-state fit, raised by 9.35 °C to match UV melts; settings: sodium 0.088 M
Outline: (§1)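 Cy3 signals were normalised both to pre-quench Cy3 and to control constructs. They came from library hairpins carrying annealed Cy3 and quencher oligos on a sequenced MiSeq flow cell, imaged in 50 mM Na-HEPES pH 8.0, 25 mM NaCl, in 2.5 °C steps up to 60 °C. Bootstrapped two-state fits gave melting temperature and folding enthalpy, and four replicates were combined by inverse variance. Fitted temperatures were then raised by 9.35 °C to match UV melts.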

[2] = folding enthalpy; higher = less favourable; fluorescence melt of hairpins on a sequencing array, two-state fit; settings: sodium 0.088 M
Outline: as §1

Row | Sequence | Tm [1] [°C] | folding enthalpy [2] [kcal/mol]
1 | CCAGAGAAATCTGG (((((....))))) | 44.4 | -19.2
2 | GGGATGGGAAACCATCTC (.(((((....))))).) | 49.9 | -24.5
3 | GTAGCCGAAAGGCTTTAC ((((((....)))..))) | 27.3 | -7
4 | GCCAAGCGAAAGCTGAGC ((..(((....)))..)) | 47.7 | -15.3
5 | GAGGTACGAAAGTACTC (((.(((....)))))) | 45.8 | -13.6
6 | GAGGCCGGAAACGGTCTC (((.(((....))).))) | 64.8 | -36
7 | GTTGTTGGAAACAATAGC (.(.(((....))).).) | 31.2 | -11.9
8 | GGATTAGGAAACTAACCC ((.((((....)))).)) | 30.1 | -17.3
9 | GTTTCCGAAAGGAGAAAC ((((((....)))..))) | 32.5 | -16.8
10 | GCGTCGCGAAAGCAATGC ((.(.((....)).).)) | 43.9 | -21.6
11 | GAAGTTGGAAACAACCTC ((.((((....)))).)) | 27.4 | -15
12 | GATCCAACTTTGGATC ((((((....)))))) | 51 | -43.3
13 | GGTATGAAAATACC (((((....))))) | 47.5 | -20.9
14 | GCTCCCGAAAGGGAAGC ((((((....))).))) | 59.3 | -31.8
15 | GGACCTCCGAAAGGATCC (((..(((....)))))) | 28.7 | -13.3
16 | GGATTCGGAAACGAGTCC (((.(((....))).))) | 51.1 | -35.7
17 | GCCTCCGGAAACGAAGGC ((((.((....)).)))) | 48.8 | -28.3
18 | GATCCATATTGGATC ((((((...)))))) | 51.7 | -37.3
19 | GCAATCGAAAGATTGTGC ((((((....)))..))) | 51.1 | -27.1
20 | GTTAACGAAAGTTATAAC ((((((....)))..))) | 26.4 | -13.3
21 | GGACCCGGAAACAGGTCC (((((.(....).))))) | 49.4 | -39.7
22 | GGTTGTGGAAACATAGCC ((.(.((....)).).)) | 31.6 | -19.1
23 | GACGCTGGAAACGGCGTC (((((.(....).))))) | 64.9 | -44.2

Row | Sequence | Tm [1] [°C] | folding enthalpy [2] [kcal/mol]
24 | GGCGCAGGAAACTGCACC ((.((((....)))).)) | 54.4 | -29.9
25 | GCCAGCGAAAGCTCTGGC ((((((....)))..))) | 50.6 | -24.5
26 | GCAATTCGAAAGAAATGC (((.(((....))).))) | 46.1 | -36.8
27 | GATCCGGTTTCGGATC ((((((....)))))) | 59.5 | -44.2
28 | CGTGCGGAAACGCGACG ((((((....))).))) | 55.1 | -23.5
29 | GCTGACCGAAAGGTAAGC (((.(((....))).))) | 57.8 | -33.5
30 | GGGGTCGAAAGACGTCCC ((((((....)))..))) | 42.4 | -18.5
31 | GACAACCGAAAGGTGTC (((.(((....)))))) | 53.9 | -24.8
32 | GCGTTAGCACGC ((((....)))) | 61.7 | -8.5
33 | GAAGGCGAAAGCCGTTC ((((((....))).))) | 43 | -8.18
34 | GCCGTCGGAAACAACGGC (((((.(....).))))) | 53.9 | -47.5
35 | GGTCGCGGAAACGCGATC (.(((((....))))).) | 63.7 | -17.6
36 | GAGTAGGGAAACCTACTC (((((((....))))))) | 57 | -46.6
37 | GGTAATGGAAACGTTACC (((((.(....).))))) | 45 | -40.4
38 | GATCTATAATTAGATC ((((((....)))))) | 39.9 | -25.5
39 | GATCCACATCTGGATC ((((((....)))))) | 49.2 | -29.1
40 | GCGTGCGGAAACGCATGC ((.((((....)))).)) | 67.4 | -31
41 | GCCCACGAAAGTGCTGGC ((((((....)))..))) | 47.4 | -18.9
42 | GGTTGCGAAAGCATTACC ((((((....)))..))) | 37.8 | -17.7
43 | GTGCAGCCGAAAGGCCAC (((..(((....)))))) | 49.1 | -12.7
44 | GGGACTGGAAACAGTCCC (((((((....))))))) | 69 | -37.8
45 | GTGAGGGGAAACCTTCGC (.((.((....)).)).) | 33.6 | -21.5
46 | GATCTATGCTAGATC ((((((...)))))) | 40.4 | -23.4
